Experiment [1] deals with Staphylococcus epidermidis. The experiment is described as follows: Antimicrobial activity against Staphylococcus epidermidis ATCC 12228 after 24 hrs by microdilution assay. It is filed as functional. The method, boiled down: (§1)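 Broth microdilution MIC in Mueller-Hinton broth. Inocula came from 24 h broth cultures grown at 37 °C, were adjusted to 0.5 McFarland and diluted 1:100 in broth. Compounds were tested at final concentrations of 256 to 0.5 µg/mL, with gentamycin at 128 to 0.25 µg/mL. Sealed plates were incubated 24 h at 37 °C. MIC was the lowest concentration with no visible growth. Clear wells were subcultured onto Mueller-Hinton agar. Triplicate.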

The test system of experiment [2] is Staphylococcus aureus. Description: Antimicrobial activity against Staphylococcus aureus ATCC 6538-P after 24 hrs by microdilution assay. The experiment is classed as functional. The method, boiled down: as §1
For experiment [3], the system named is Bacillus cereus. The experiment is described as follows: Antimicrobial activity against Bacillus cereus ATCC 7064 after 24 hrs by microdilution assay. The experiment is classed as functional. An outline of the steps: as §1
In experiment [4] the test system is Salmonella enterica. Description: Antimicrobial activity against Salmonella Typhimurium CCM 5445 after 24 hrs by microdilution assay. The experiment is classed as functional, Salmonella enterica subsp. enterica serovar Typhimurium. An outline of the steps: as §1
For experiment [5], the system named is Pseudomonas aeruginosa. Description: Antimicrobial activity against Pseudomonas aeruginosa ATCC 27853 after 24 hrs by microdilution assay. The experiment is classed as functional. An outline of the steps: as §1
The test system of experiment [6] is Escherichia coli. Description: Antimicrobial activity against Escherichia coli ATCC 23999 after 24 hrs by microdilution assay. The experiment is classed as functional. An outline of the steps:
as §1

The test system of experiment [7] is Enterococcus faecalis. Description: Antimicrobial activity against Enterococcus faecalis ATCC 29212 after 24 hrs by microdilution assay. The experiment is classed as functional. The method, boiled down:
as §1

Experiment [8] concerns Klebsiella pneumoniae. The experiment is described as follows: Antimicrobial activity against Klebsiella pneumoniae CCM 2318 after 24 hrs by microdilution assay. The experiment is classed as functional. The method, boiled down:
as §1

Values after ≈ are worked out from the molar mass of the structure shown.

Regarding `C[C@@H]1O[C@@H](O[C@H]2[C@H](OC(=O)[C@]34CCC(C)(C)C[C@@H]3C3=CC[C@@H]5[C@@]6(C)CC[C@H](O[C@@H]7OC[C@H](O)[C@H](O)[C@H]7O)C(C)(C)[C@@H]6CC[C@@]5(C)[C@]3(C)CC4)O[C@H](CO[C@@H]3O[C@H](CO)[C@@H](O)[C@H](O)[C@H]3O)[C@@H](O)[C@@H]2O)[C@H](O)[C@H](O)[C@H]1O` [SCOPOSIDE A], the MIC in experiment [1] (ATCC 12228, 24 h) is 64 µg/mL (≈ 60.4 µM); in experiment [2], 128 µg/mL (≈ 121 µM); in experiment [3] (ATCC 7064, 24 h), 16 µg/mL (≈ 15.1 µM); in experiment [4] (CCM 5445, 24 h), 128 µg/mL (≈ 121 µM); in experiment [5] (ATCC 27853, 24 h), 64 µg/mL (≈ 60.4 µM); in experiment [6] (ATCC 23999, 24 h), 8 µg/mL (≈ 7.55 µM). Besides, the minimum inhibitory concentration (MIC) was found to be 32 µg/mL (≈ 30.2 µM) in experiment [7] (ATCC 29212, 24 h) and 64 µg/mL (≈ 60.4 µM) in experiment [8] (CCM 2318, 24 h).

On to GENTAMICIN, for which the MIC worked out at 1 µg/mL in experiment [1]; 1 µg/mL in experiment [2]; 4 µg/mL in experiment [3]; 1 µg/mL in experiment [4] (Salmonella enterica subsp. enterica serovar Typhimurium); 2 µg/mL in experiment [5]; 1 µg/mL in experiment [6]. The MIC in experiment [7] is 16 µg/mL; in experiment [8], 4 µg/mL.

In the case of `C[C@@H]1O[C@@H](O[C@H]2[C@H](O)[C@@H](O)[C@H](O[C@H]3CC[C@]4(C)[C@H]5CC=C6[C@H]7CC(C)(C)CC[C@]7(C(=O)O[C@@H]7O[C@H](CO[C@@H]8O[C@H](CO)[C@@H](O)[C@H](O)[C@H]8O)[C@@H](O)[C@H](O)[C@H]7O)CC[C@@]6(C)[C@]5(C)CC[C@H]4C3(C)C)O[C@@H]2CO)[C@H](O)[C@H](O[C@@H]2OC[C@@H](O[C@@H]3OC[C@@H](O)[C@H](O)[C@H]3O)[C@H](O)[C@H]2O)[C@H]1O` [SCOPOSIDE B], the minimal inhibitory concentration (MIC) in experiment [1] (ATCC 12228, 24 h) is 128 µg/mL (≈ 94.6 µM); in experiment [2] it was 256 µg/mL (≈ 189 µM); in experiment [3] (ATCC 7064, 24 h), 16 µg/mL (≈ 11.8 µM); in experiment [4] (CCM 5445, 24 h) it was 64 µg/mL (≈ 47.3 µM); in experiment [5] (ATCC 27853, 24 h), 64 µg/mL (≈ 47.3 µM); in experiment [6] (ATCC 23999, 24 h), 128 µg/mL (≈ 94.6 µM). For the same compound, the MIC in experiment [7] (ATCC 29212, 24 h) was found to be 64 µg/mL (≈ 47.3 µM); in experiment [8] (CCM 2318, 24 h), 64 µg/mL (≈ 47.3 µM).

Take `C[C@@H]1O[C@@H](O[C@H]2[C@H](O[C@H]3CC[C@]4(C)[C@H]5CC=C6[C@H]7CC(C)(C)CC[C@]7(C(=O)O[C@@H]7O[C@H](CO[C@@H]8O[C@H](CO)[C@@H](O)[C@H](O)[C@H]8O)[C@@H](O)[C@H](O)[C@H]7O)CC[C@@]6(C)[C@]5(C)CC[C@H]4C3(C)C)OC[C@H](O)[C@@H]2O[C@@H]2OC[C@@H](O[C@@H]3O[C@H](CO)[C@@H](O)[C@H](O)[C@H]3O)[C@H](O)[C@H]2O)[C@H](O)[C@H](O[C@@H]2OC[C@@H](O)[C@H](O)[C@H]2O)[C@H]1O` [SCOPOSIDE C]: the minimum inhibitory concentration (MIC) in experiment [1] (ATCC 12228, 24 h) turned out to be 64 µg/mL (≈ 43.1 µM); in experiment [2] it was 64 µg/mL (≈ 43.1 µM); in experiment [3] (ATCC 7064, 24 h) it was 32 µg/mL (≈ 21.5 µM); in experiment [4] (CCM 5445, 24 h), 64 µg/mL (≈ 43.1 µM); in experiment [5] (ATCC 27853, 24 h) it was 128 µg/mL (≈ 86.2 µM); in experiment [6] (ATCC 23999, 24 h) it was 128 µg/mL (≈ 86.2 µM). In addition, the MIC in experiment [7] (ATCC 29212, 24 h) came to 32 µg/mL (≈ 21.5 µM); in experiment [8] (CCM 2318, 24 h), 64 µg/mL (≈ 43.1 µM).

The record behind these values is ChEMBL document CHEMBL1158579, “Antimicrobial triterpenoid glycosides from Cephalaria scoparia” (2010).
